Measurements as given in ChEMBL document CHEMBL2412964, “Discovery of novel tetrahydro-pyrazolo [4,3-c] pyridines for the treatment of neuropathic pain: synthesis and neuropharmacology” (Eur J Med Chem, 2013).

How the values were obtained:
Rattus norvegicus [1] = test: Antinociceptive activity in Wistar rat partial sciatic nerve ligation model assessed as reversal of mechanical allodynia at 100 mg/kg, ip after 120 mins (reference value: 2.9 +/- 0.3%); assay type: functional; conditions: route intraperitoneal
Rattus norvegicus [2] = test: Antinociceptive activity in Wistar rat partial sciatic nerve ligation model assessed as reversal of mechanical allodynia at 100 mg/kg, ip after 60 mins (reference value: 2.8 +/- 0.3%); assay type: functional; conditions: route intraperitoneal
Rattus norvegicus [3] = test: Antinociceptive activity in Wistar rat partial sciatic nerve ligation model assessed as reversal of mechanical allodynia at 100 mg/kg, ip after 30 mins (reference value: 2.9 +/- 0.3%); assay type: functional; conditions: route intraperitoneal
Rattus norvegicus [4] = test: Antinociceptive activity in Wistar rat chronic constriction injury model assessed as reversal of mechanical allodynia at 100 mg/kg, ip after 120 mins (reference value: 5.3 +/- 0.5%); assay type: functional; conditions: route intraperitoneal
Rattus norvegicus [5] = test: Antinociceptive activity in Wistar rat chronic constriction injury model assessed as reversal of mechanical allodynia at 100 mg/kg, ip after 60 mins (reference value: 4.9 +/- 1.0%); assay type: functional; conditions: route intraperitoneal
Rattus norvegicus [6] = test: Antinociceptive activity in Wistar rat chronic constriction injury model assessed as reversal of mechanical allodynia at 100 mg/kg, ip after 30 mins (reference value: 4.7 +/- 2.1%); assay type: functional; conditions: route intraperitoneal
Rattus norvegicus [7] = test: Antinociceptive activity in Wistar rat partial sciatic nerve ligation model assessed as reversal of cold allodynia at 100 mg/kg, ip after 120 mins (reference value: 1.5 +/- 0.5%); assay type: functional; conditions: route intraperitoneal
Rattus norvegicus [8] = test: Antinociceptive activity in Wistar rat partial sciatic nerve ligation model assessed as reversal of cold allodynia at 100 mg/kg, ip after 60 mins (reference value: 2.5 +/- 0.3%); assay type: functional; conditions: route intraperitoneal
Rattus norvegicus [9] = test: Antinociceptive activity in Wistar rat partial sciatic nerve ligation model assessed as reversal of cold allodynia at 100 mg/kg, ip after 30 mins (reference value: 4.1 +/- 1.0%); assay type: functional; conditions: route intraperitoneal
Rattus norvegicus [10] = test: Antinociceptive activity in Wistar rat chronic constriction injury model assessed as reversal of cold allodynia at 100 mg/kg, ip after 120 mins (reference value: 5.4 +/- 1.9%); assay type: functional; conditions: route intraperitoneal
Rattus norvegicus [11] = test: Antinociceptive activity in Wistar rat chronic constriction injury model assessed as reversal of cold allodynia at 100 mg/kg, ip after 60 mins (reference value: 6.3 +/- 1.9%); assay type: functional; conditions: route intraperitoneal
Rattus norvegicus [12] = test: Antinociceptive activity in Wistar rat chronic constriction injury model assessed as reversal of cold allodynia at 100 mg/kg, ip after 30 mins (reference value: 0.6 +/- 2.7%); assay type: functional; conditions: route intraperitoneal
Rattus norvegicus [13] = test: Antinociceptive activity in Wistar rat partial sciatic nerve ligation model assessed as reversal of tactile allodynia at 100 mg/kg, ip after 120 mins relative to control; assay type: functional; conditions: route intraperitoneal
Rattus norvegicus [14] = test: Antinociceptive activity in Wistar rat partial sciatic nerve ligation model assessed as reversal of tactile allodynia at 100 mg/kg, ip after 60 mins (reference value: 12.5 +/- 1.2%); assay type: functional; conditions: route intraperitoneal
Rattus norvegicus [15] = test: Antinociceptive activity in Wistar rat partial sciatic nerve ligation model assessed as reversal of tactile allodynia at 100 mg/kg, ip after 30 mins (reference value: 7.7 +/- 0.7%); assay type: functional; conditions: route intraperitoneal
Rattus norvegicus [16] = test: Antinociceptive activity in Wistar rat chronic constriction injury model assessed as reversal of tactile allodynia at 100 mg/kg, ip after 120 mins (reference value: 4.1 +/- 2.1%); assay type: functional; conditions: route intraperitoneal
Rattus norvegicus [17] = test: Antinociceptive activity in Wistar rat chronic constriction injury model assessed as reversal of tactile allodynia at 100 mg/kg, ip after 60 mins (reference value: 1.3 +/- 0.3%); assay type: functional; conditions: route intraperitoneal
Rattus norvegicus [18] = test: Antinociceptive activity in Wistar rat chronic constriction injury model assessed as reversal of tactile allodynia at 100 mg/kg, ip after 30 mins (reference value: 3.4 +/- 0.8%); assay type: functional; conditions: route intraperitoneal
Rattus norvegicus [19] = test: Antinociceptive activity in Wistar rat partial sciatic nerve ligation model assessed as reversal of spontaneous pain response at 100 mg/kg, ip after 120 mins (reference value: 1.2 +/- 0.1%); assay type: functional; conditions: route intraperitoneal
Rattus norvegicus [20] = test: Antinociceptive activity in Wistar rat partial sciatic nerve ligation model assessed as reversal of spontaneous pain response at 100 mg/kg, ip after 60 mins (reference value: 2.9 +/- 0.3%); assay type: functional; conditions: route intraperitoneal
Rattus norvegicus [21] = test: Antinociceptive activity in Wistar rat partial sciatic nerve ligation model assessed as reversal of spontaneous pain response at 100 mg/kg, ip after 30 mins (reference value: 3.2 +/- 0.3%); assay type: functional; conditions: route intraperitoneal
Rattus norvegicus [22] = test: Antinociceptive activity in Wistar rat chronic constriction injury model assessed as reversal of spontaneous pain response at 100 mg/kg, ip after 120 mins (reference value: 4.5 +/- 0.2%); assay type: functional; conditions: route intraperitoneal
Rattus norvegicus [23] = test: Antinociceptive activity in Wistar rat chronic constriction injury model assessed as reversal of spontaneous pain response at 100 mg/kg, ip after 60 mins (reference value: 4.6 +/- 0.6%); assay type: functional; conditions: route intraperitoneal
Rattus norvegicus [24] = test: Antinociceptive activity in Wistar rat chronic constriction injury model assessed as reversal of spontaneous pain response at 100 mg/kg, ip after 30 mins (reference value: 8.9 +/- 4.6%); assay type: functional; conditions: route intraperitoneal
Mus musculus [25] = test: Antinociceptive activity in Swiss albino mouse assessed as inhibition of formalin-induced flinching at 100 mg/kg administered 30 mins prior to test measured for 10 to 30 mins relative to control; assay type: functional
Mus musculus [26] = test: Antinociceptive activity in Swiss albino mouse assessed as inhibition of formalin-induced flinching at 100 mg/kg administered 30 mins prior to test measured up to 5 mins relative to control; assay type: functional
Mus musculus [27] = test: Antinociceptive activity in Swiss albino mouse assessed as inhibition of acetic acid-induced writhing at 100 mg/kg administered 30 mins prior to acetic acid-challenge measured for 30 mins relative to control; assay type: functional
How it was run: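 Swiss albino mice (20–25 g, either sex); writhing induced by i.p. 0.1 mL of 2.0% v/v acetic acid given half an hour after test compound dosing.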

Mus musculus [28] = organism: Mus musculus; test: Neurotoxicity in Swiss albino mouse assessed as minimal motor impairment after 4 hrs by rotarod test; assay type: toxicity, organism-based; conditions: in vivo
How it was run: (§1)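 Mice, either sex, 20-25 g, dosed at 30, 100 and 300 mg/kg. Minimal motor impairment was scored on the rotarod at 0.5 and 4.0 h. Value reported is the minimum dose showing the effect in half or more of three mice per group.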

Mus musculus [29] = organism: Mus musculus; test: Neurotoxicity in Swiss albino mouse assessed as minimal motor impairment after 0.5 hrs by rotarod test; assay type: toxicity, organism-based; conditions: in vivo; how it was run: as §1
Mus musculus [30] = test: Neurotoxicity in Swiss albino mouse assessed as minimal motor impairment at 300 mg/kg after 4 hrs by rotarod test; assay type: toxicity, organism-based; design: dose 300 mg/kg; conditions: in vivo
How it was run: (§2)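 Swiss albino mice of either sex, 20-25 g, dosed at 30, 100 and 300 mg/kg, three per group. Minimal motor impairment scored by rotarod at 0.5 and 4.0 h after dosing. Reported value is the lowest dose giving impairment in half or more of the mice.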

Mus musculus [31] = test: Neurotoxicity in Swiss albino mouse assessed as minimal motor impairment at 300 mg/kg after 0.5 hrs by rotarod test; assay type: toxicity, organism-based; design: dose 300 mg/kg; conditions: in vivo; how it was run: as §2

With `CCN1CCc2c(c(C)nn2C(=O)Nc2ccc(C)cc2C)C1` the Activity (Rattus norvegicus [1]) was 18.7%, the Activity (Rattus norvegicus [2]) was 50.5% and the Activity (Rattus norvegicus [3]) was 63.3%. The Activity (Rattus norvegicus [4]) was 65%, the Activity (Rattus norvegicus [5]) was 57.5% and the Activity (Rattus norvegicus [6]) was 70.8%. It also gave an Activity (Rattus norvegicus [7]) of 38.7%, an Activity (Rattus norvegicus [8]) of 14.3% and an Activity (Rattus norvegicus [9]) of 60.4%. It also gave an Activity (Rattus norvegicus [10]) of 41.8%, an Activity (Rattus norvegicus [11]) of 37.3% and an Activity (Rattus norvegicus [12]) of 54.4%. For the same compound, the Activity (Rattus norvegicus [13]) was 30.2%, the Activity (Rattus norvegicus [14]) was 41.9% and the Activity (Rattus norvegicus [15]) was 53.3%. It also gave an Activity (Rattus norvegicus [16]) of 66.1%, an Activity (Rattus norvegicus [17]) of 56.6% and an Activity (Rattus norvegicus [18]) of 17.2%. The Activity (Rattus norvegicus [19]) was 5.9%, the Activity (Rattus norvegicus [20]) was 34.4% and the Activity (Rattus norvegicus [21]) was 40.7%. The Activity (Rattus norvegicus [22]) was 64.4%, the Activity (Rattus norvegicus [23]) was 67.5% and the Activity (Rattus norvegicus [24]) was 72.9%. The inhibition in vivo at 100 mg/kg (Mus musculus [25]) was 16.3%, the inhibition in vivo at 100 mg/kg (Mus musculus [26]) was 7% and the inhibition in vivo at 100 mg/kg (Mus musculus [27]) was 56.1%. It also gave an MLD (Mus musculus [28]) of 300 mg/kg and an MLD (Mus musculus [29]) of 300 mg/kg.
In the case of `CCN1CCc2c(c(C(C)(C)C)nn2C(=O)Nc2ccc(F)cc2F)C1`, the Activity (Rattus norvegicus [1]) is reported as 43.9%, the Activity (Rattus norvegicus [2]) is reported as 60.2% and the Activity (Rattus norvegicus [3]) is reported as 60%. It also gave an Activity (Rattus norvegicus [4]) of 11.2%, an Activity (Rattus norvegicus [5]) of 72.9% and an Activity (Rattus norvegicus [6]) of 70.8%. For the same compound, the Activity (Rattus norvegicus [7]) was 40%, the Activity (Rattus norvegicus [8]) was 64.4% and the Activity (Rattus norvegicus [9]) was 64.3%. The Activity (Rattus norvegicus [10]) was 40%, the Activity (Rattus norvegicus [11]) was 64.4% and the Activity (Rattus norvegicus [12]) was 64.3%. It also gave an Activity (Rattus norvegicus [13]) of 38.3%, an Activity (Rattus norvegicus [14]) of 51.7% and an Activity (Rattus norvegicus [15]) of 66.7%. It also gave an Activity (Rattus norvegicus [16]) of 51.7%, an Activity (Rattus norvegicus [17]) of 58.3% and an Activity (Rattus norvegicus [18]) of 61.2%. It also gave an Activity (Rattus norvegicus [19]) of 56.9%, an Activity (Rattus norvegicus [20]) of 65% and an Activity (Rattus norvegicus [21]) of 89.3%. It also gave an Activity (Rattus norvegicus [22]) of 91.6%, an Activity (Rattus norvegicus [23]) of 85.9% and an Activity (Rattus norvegicus [24]) of 81.6%. The inhibition in vivo at 100 mg/kg (Mus musculus [25]) was 73.4%, the inhibition in vivo at 100 mg/kg (Mus musculus [26]) was 4.4% and the inhibition in vivo at 100 mg/kg (Mus musculus [27]) was 71.9%. For the same compound, the MLD (Mus musculus [28]) was 100 mg/kg and the MLD (Mus musculus [29]) was 100 mg/kg.
`CCN1CCc2c(c(C)nn2C(=O)Nc2ccc(Cl)cc2)C1` showed an Activity (Rattus norvegicus [1]) of 11.3%, an Activity (Rattus norvegicus [2]) of 5% and an Activity (Rattus norvegicus [3]) of 17.5%. It also gave an Activity (Rattus norvegicus [4]) of 8.3%, an Activity (Rattus norvegicus [5]) of 14.6% and an Activity (Rattus norvegicus [6]) of 14.6%. For the same compound, the Activity (Rattus norvegicus [7]) was 11%, the Activity (Rattus norvegicus [8]) was 7.9% and the Activity (Rattus norvegicus [9]) was 13.2%. The Activity (Rattus norvegicus [10]) was 9.5%, the Activity (Rattus norvegicus [11]) was 23% and the Activity (Rattus norvegicus [12]) was 15.9%. The Activity (Rattus norvegicus [13]) was 14.2%, the Activity (Rattus norvegicus [14]) was 8.2% and the Activity (Rattus norvegicus [15]) was 18.1%. For the same compound, the Activity (Rattus norvegicus [16]) was 19.7%, the Activity (Rattus norvegicus [17]) was 8% and the Activity (Rattus norvegicus [18]) was 13.2%. It also gave an Activity (Rattus norvegicus [19]) of 11%, an Activity (Rattus norvegicus [20]) of 12.7% and an Activity (Rattus norvegicus [21]) of 13.6%. For the same compound, the Activity (Rattus norvegicus [22]) was 27.4%, the Activity (Rattus norvegicus [23]) was 15% and the Activity (Rattus norvegicus [24]) was 16.9%. It also gave an inhibition in vivo at 100 mg/kg (Mus musculus [25]) of 7.5%, an inhibition in vivo at 100 mg/kg (Mus musculus [26]) of 1.7% and an inhibition in vivo at 100 mg/kg (Mus musculus [27]) of 55.2%. The Activity (Mus musculus [30]) was “Non-toxic” and the Activity (Mus musculus [31]) was “Non-toxic”.
